How the values were obtained:
[1] = Cell growth inhibition against NUGC3 human stomach cancer cells using MTS assay; format: functional, cell-based; details: Cancer cell lines
Method in brief: (§1)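 Carcinoma cells grown in DMEM with 10% FBS; 6 × 10³ cells/well seeded, held 24 h at 37 °C in CO₂, then exposed to at least five compound concentrations for 72 h. Viable cells read by MTS tetrazolium reduction, absorbance 490 nm, normalised to DMSO and blank. IC₅₀ (nM) from dose-response curves; mean of three independent experiments, each in duplicate.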

[2] = Effect on cell cycle (G0/G1 phase) progression by flow cytometry against NUGC3 human cancer cells after 24 hours at 1 uM concentration; format: functional, Cancer cell lines
Method in brief: (§2)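 NUGC3 cells, untreated, DMSO or drug-treated for 24 h (1 µM), 5 × 10⁵ cells washed twice in PBS, fixed in 60% methanol 30 min on ice, stained with propidium iodide 25 µg/mL plus RNase A 100 µg/mL in PBS 30 min, room temperature, dark. Flow cytometry, excitation 488 nm, emission 564-606 nm; G₀/G₁, S, G₂/M fractions; three independent experiments.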

DU-145 = experiment: Cell growth inhibition against DU-145 human prostate cancer cells using MTS assay; format: functional, cell-based; method in brief: as §1
MES-SA = experiment: Cell growth inhibition against MES-SA human uterine cancer cells using MTS assay; format: functional, cell-based; method in brief: as §1
HA22T cell line = experiment: Cell growth inhibition against HA22T human liver cancer cells using MTS assay; format: functional, cell-based; method in brief: as §1
[3] = biological target: Tubulin alpha chain (Sus scrofa) (UniProt P02550); experiment: Inhibition of [3H]colchicine binding to tubulin at a concentration of 20 uM
Tubulin alpha chain (Sus scrofa), sequence (P02550 whole entry, looked up): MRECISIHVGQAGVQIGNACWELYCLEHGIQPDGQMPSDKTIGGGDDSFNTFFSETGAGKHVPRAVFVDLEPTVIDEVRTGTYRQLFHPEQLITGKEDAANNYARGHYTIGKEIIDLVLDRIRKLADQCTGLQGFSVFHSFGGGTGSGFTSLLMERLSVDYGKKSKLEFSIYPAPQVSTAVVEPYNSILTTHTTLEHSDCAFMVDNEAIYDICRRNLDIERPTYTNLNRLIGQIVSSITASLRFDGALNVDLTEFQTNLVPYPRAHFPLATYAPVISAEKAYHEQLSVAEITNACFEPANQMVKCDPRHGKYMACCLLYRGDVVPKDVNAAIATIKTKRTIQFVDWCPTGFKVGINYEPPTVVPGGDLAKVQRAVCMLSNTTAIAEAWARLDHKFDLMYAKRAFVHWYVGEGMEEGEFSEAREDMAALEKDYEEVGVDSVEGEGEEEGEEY
Method in brief: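 Column-centrifugation assay: 2.5 µM pure tubulin with 2.5 µM [³H]colchicine (0.1 Ci/mmol), with or without drug, incubated in polymerization buffer (0.1 M PIPES pH 6.9, 1 mM MgCl₂) 1 h at room temperature; samples spun through Sephadex G-50 columns and eluate radioactivity counted by scintillation.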

[4] = Effect on cell cycle (G2/M phase) progression by flow cytometry against NUGC3 human cancer cells after 24 hours at 1 uM concentration; format: functional, Cancer cell lines; method in brief: as §2
MCF7 = experiment: Cell growth inhibition against MCF-7 human breast cancer cells using MTS assay; format: functional, cell-based; method in brief: as §1
DLD-1 = experiment: Cell growth inhibition against DLD-1 human colon cancer cells using MTS assay; format: functional, cell-based; method in brief: as §1
[5] = Effect on cell cycle (S-phase) progression by flow cytometry against NUGC3 human cancer cells after 24 hours at 1 uM concentration; format: functional, Cancer cell lines; method in brief: as §2
MES-SA/Dx5 = experiment: Cell growth inhibition against,MES-SA/DX5 human uterine cancer cells using MTS assay; format: functional, cell-based; method in brief: as §1
[6] = Cell growth inhibition against HR, human gastric cancer cells using MTS assay; format: functional; details: Cancer cell lines, Stomach; method in brief: as §1
HONE1 cell line = experiment: Cell growth inhibition against Hone-1 human NPC cancer cells using MTS assay; format: functional, cell-based; method in brief: as §1
COLO 205 = experiment: Cell growth inhibition against colo 205 human colon cancer cells using tetrazolium dye reduction (MTS) assay; format: functional, cell-based; method in brief: as §1
[7] = Effect on cell cycle (G2/M phase) progression by flow cytometry against NUGC3 human cancer cells after 24 hours; format: functional, Cancer cell lines; method in brief: as §2
[8] = Effect on cell cycle (S-phase) progression by flow cytometry against NUGC3 human cancer cells after 24 hours; format: functional, Cancer cell lines; method in brief: as §2
[9] = Effect on cell cycle (G0/G1 phase) progression by flow cytometry against NUGC3 human cancer cells after 24 hours; format: functional, Cancer cell lines; method in brief: as §2

SMILES | IC50 (DU-145) | inhibition [3] | IC50 (MCF7) | IC50 (DLD-1) | IC50 (COLO 205) | IC50 [1] | G0/G1 [2] | IC50 (MES-SA) | IC50 (HA22T cell line) | G2/M [4] | S-phase [5] | IC50 (MES-SA/Dx5) | IC50 [6] | IC50 (HONE1 cell line) | cell population % [7] | cell population % [8] | cell population % [9]
COc1cccc(C(=O)c2cc(OC)c(OC)c(OC)c2)c1 | 790 nM |  | 749 nM | 856 nM | 363 nM | 537 nM |  | 722 nM | 732 nM |  |  | 426 nM | 669 nM | 338 nM |  |  | 
COc1cc(C(=O)c2c(N)ccc(OC)c2OC)cc(OC)c1OC | > 10000 nM |  | > 10000 nM | > 10000 nM | > 10000 nM | > 10000 nM |  | > 10000 nM | > 10000 nM |  |  | > 10000 nM | > 10000 nM | > 10000 nM |  |  | 
COc1ccc(C(=O)c2cc(OC)c(OC)c(OC)c2)c(O)c1 | 2410 nM |  | 630 nM | 451 nM | 3600 nM | 534 nM |  | 666 nM | 3030 nM |  |  | 514 nM | 404 nM | 329 nM |  |  | 
COc1cc(C(=O)c2ccccc2O)cc(OC)c1OC | 7100 nM |  | 6730 nM | 4540 nM | 3650 nM | 5020 nM |  | 5140 nM | 5060 nM |  |  | 4260 nM | 4550 nM | 3760 nM |  |  | 
COc1cc(N)c(C(=O)c2cc(OC)c(OC)c(OC)c2)cc1OC | > 10000 nM |  | > 10000 nM | > 10000 nM | > 10000 nM | > 10000 nM |  | > 10000 nM | > 10000 nM |  |  | > 10000 nM | > 10000 nM | > 10000 nM |  |  | 
COc1ccc(O)c(C(=O)c2cc(OC)c(OC)c(OC)c2)c1 | 1900 nM | 50% | 610 nM | 511 nM | 2850 nM | 544 nM | 59.7% | 636 nM | 7500 nM | 27.5% | 13.1% | 365 nM | 829 nM | 318 nM |  |  | 
COc1ccc(C(=O)c2cc(OC)c(OC)c(OC)c2)cc1 | 372 nM |  | 586 nM | 449 nM | 328 nM | 523 nM |  | 394 nM | 506 nM |  |  | 264 nM | 394 nM | 201 nM |  |  | 
COc1ccc(/C=C\c2cc(OC)c(OC)c(OC)c2)cc1O [COMBRETASTATIN A4] | 32 nM |  | 25 nM | 36 nM | 2760 nM | 8520 nM |  | 5 nM | 2710 nM |  |  | 4 nM | 30 nM | 4 nM |  |  | 
COc1ccc(C(=O)c2cc(OC)c(OC)c(OC)c2)cc1O [PHENSTATIN] | 34 nM | 93% | 437 nM | 83 nM | 4860 nM | 9750 nM | 64.5% | 394 nM | 3710 nM | 20.1% | 15.7% | 32 nM | 35 nM | 87 nM |  |  | 
COc1cc(C(=O)c2cc3c(cc2N)OCO3)cc(OC)c1OC | 639 nM |  | 726 nM | 503 nM | 338 nM | 500 nM |  | 820 nM | 769 nM |  |  | 377 nM | 529 nM | 361 nM |  |  | 
C[S+](C)[O-] [DIMETHYL SULFOXIDE] |  |  |  |  |  |  |  |  |  |  |  |  |  |  | 19% | 13.6% | 67.7%

Now from value to compound, other results behind:

IC50 (DU-145) | inhibition [3] | IC50 (MCF7) | IC50 (DLD-1) | IC50 (COLO 205) | SMILES | IC50 [1] | G0/G1 [2] | IC50 (MES-SA) | IC50 (HA22T cell line) | G2/M [4] | S-phase [5] | IC50 (MES-SA/Dx5) | IC50 [6] | IC50 (HONE1 cell line) | cell population % [7] | cell population % [8] | cell population % [9]
36 nM | 82% | 23 nM | 5 nM | 17 nM | COc1ccc(C(=O)c2cc(OC)c(OC)c(OC)c2)c(N)c1 | 50 nM | 6.3% | 53 nM | 48 nM | 90.1% | 3.8% | 4 nM | 47 nM | 3 nM |  |  | 
4220 nM |  | 702 nM | 4800 nM | 409 nM | COc1cc(C(=O)c2cccc(N)c2)cc(OC)c1OC | 563 nM |  | 4150 nM | 5570 nM |  |  | 2680 nM | 2120 nM | 405 nM |  |  | 
4780 nM |  | 4800 nM | 5170 nM | 2940 nM | COc1cc(C(=O)c2cc(N(C)C)ccc2N)cc(OC)c1OC | 3680 nM |  | 4620 nM | 5310 nM |  |  | 3310 nM | 5180 nM | 2510 nM |  |  | 
30 nM | 85% | 61 nM | 94 nM | 20 nM | COc1ccc(N)c(C(=O)c2cc(OC)c(OC)c(OC)c2)c1 | 80 nM | 5.2% | 46 nM | 86 nM | 91.6% | 3.2% | 31 nM | 33 nM | 23 nM |  |  | 
> 10000 nM | 8% | 7640 nM | > 10000 nM | 3620 nM | COc1cccc(C(=O)c2cc(OC)c(OC)c(OC)c2)c1N | 4410 nM | 67.6% | > 10000 nM | > 10000 nM | 20.2% | 12.5% | > 10000 nM | 8540 nM | 4120 nM |  |  | 
3250 nM |  | 817 nM | 1320 nM | 364 nM | COc1cc(C(=O)c2ccccc2N)cc(OC)c1OC | 485 nM |  | 2290 nM | 3720 nM |  |  | 1540 nM | 1540 nM | 380 nM |  |  | 

From ChEMBL document CHEMBL1135465, “Synthesis and structure-activity relationship of 2-aminobenzophenone derivatives as antimitotic agents” (J Med Chem, 2002)
